Test results: ChEMBL document CHEMBL5154854, “Identification of a Vitamin-D Receptor Antagonist, MeTC7, which Inhibits the Growth of Xenograft and Transgenic Tumors In Vivo” (J Med Chem, 2022)

Molecular target: T1, Vitamin D3 receptor (Homo sapiens) (UniProt P11473)
T1 sequence (whole entry): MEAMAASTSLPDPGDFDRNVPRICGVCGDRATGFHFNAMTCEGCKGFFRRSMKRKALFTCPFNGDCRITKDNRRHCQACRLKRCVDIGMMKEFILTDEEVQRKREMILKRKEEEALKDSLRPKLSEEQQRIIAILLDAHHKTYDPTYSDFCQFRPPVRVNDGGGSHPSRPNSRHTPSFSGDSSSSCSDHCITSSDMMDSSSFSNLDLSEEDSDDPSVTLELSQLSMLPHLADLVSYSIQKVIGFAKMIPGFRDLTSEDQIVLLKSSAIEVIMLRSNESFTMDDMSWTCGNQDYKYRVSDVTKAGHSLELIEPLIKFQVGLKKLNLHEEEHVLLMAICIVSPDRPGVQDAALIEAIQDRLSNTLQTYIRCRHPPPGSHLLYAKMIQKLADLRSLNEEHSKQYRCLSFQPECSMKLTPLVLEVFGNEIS
Test: Antagonist activity at VDR LBD (unknown origin) using Alexa Fluor 647-labeled SRC2-3 as substrate incubated for 2 hrs in presence of calcitriol by fluorescence polarization assay
In short: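 VDR-LBD (0.1 μM) with Alexa Fluor 647-labelled SRC2-3 (17.5 nM) and 10 nM 1,25(OH)2D3 in 25 mM PIPES, 50 mM NaCl, 0.01% NP-40, pH 6.75. Compounds were serially diluted 1:2 from 10 mM DMSO stocks and incubated 2 h. Polarization was read at 635/685 nm. Three independent experiments in quadruplicate; IC50 by variable-slope nonlinear regression.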

- Activity: > 100 µM
Structure (SMILES): CC(C)CCC[C@@H](C)[C@H]1CC[C@@H]2[C@]1(C)CCC1[C@]23C=C[C@]2(C[C@@H](O)CC[C@]12C)n1c(=O)n(C)c(=O)n13 (stereo partly specified)
